Results reported in ChEMBL document CHEMBL1131119, “N'-Phenylindol-3-ylglyoxylohydrazide derivatives: synthesis, structure-activity relationships, molecular modeling studies, and pharmacological action on brain benzodiazepine receptors” (J Med Chem, 1998).
Activity calls are given as the source filed them. The rule behind the calls is not given here.

Assays:
Mus musculus [1] = assay: Convulsant effect in mice following subconvulsant PTZ(40 mg/kg, sc) dose; assay type: functional
Outline: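 Groups of 10 mice were given graded ip doses (up to 250 mg/kg) in 20% dilute Emulphor–80% saline, or vehicle alone. A subconvulsant dose of PTZ (40 mg/kg sc) followed 30 min later. ED50 was the dose inducing convulsions in 50% of mice. Values are means of at least three determinations.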

Mus musculus [2] = assay: Antagonistic effect against the anticonvulsant Diazepam (2.5 mg/kg, ip) effect in mice after PTZ (80 mg/kg, sc) dose; assay type: functional
Mus musculus [3] = assay: Antagonistic effect against PTZ (80 mg/kg, sc) convulsant action in mice (ineffective); assay type: functional, organism-based
Outline: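 Groups of 10 mice received graded ip doses (up to 250 mg/kg), suspended in 20% dilute Emulphor (1:1 w/w with ethanol)–80% saline, or vehicle alone. PTZ 80 mg/kg sc followed 30 min later. ED50 was the dose protecting 50% of mice from convulsions. Values are means of at least three determinations.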

[4] = target: GABA-A receptor; anion channel (Bos taurus) (UniProt P10063+P08220+P20237+P08219+P10064+P22300); conditions: Brain membranes, at 0.5 µM
[5] = target: GABA-A receptor; anion channel; assay: Inhibition of [3H]-Ro- 15-1788 binding to GABA-A benzodiazepine receptor of bovine brain membranes; assay type: cell membranes, Bos taurus
Outline: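 Bovine cerebral cortex membranes, freeze–thawed and washed in 50 mM Tris-citrate pH 7.4; competition against [3H]Ro 15-1788 by filtration. […] Ki as mean ± SEM of three determinations.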

Mus musculus [6] = assay: Convulsant effect in mice following subconvulsant PTZ(40 mg/kg, sc) dose, ineffective to 250 mg/kg; assay type: functional, organism-based; set-up: dose 250 mg/kg
Mus musculus [7] = assay: Antagonistic effect against PTZ (80 mg/kg, sc) convulsant action in mice; assay type: functional
Mus musculus [8] = assay: Antagonistic effect against the anticonvulsant Diazepam (2.5 mg/kg, ip) effect in mice after PTZ (80mg/kg, sc) dose, ineffective to 250 mg/kg; assay type: functional, organism-based; set-up: dose 250 mg/kg

COC(=O)c1cc2c(cn1)[nH]c1ccccc12 [BETA-CCM]
Proconvulsant action (Mus musculus [1]): 19.4 | Diazepam antagonism (Mus musculus [2]): 0.02 | ED50 (Mus musculus [3]): inactive

COc1ccc(NNC(=O)C(=O)c2c[nH]c3ccccc23)cc1
Clonazepam [4]: 17% | Ki [5]: 430 nM

O=C(NNc1ccc([N+](=O)[O-])cc1)C(=O)c1c[nH]c2ccccc12
Clonazepam [4]: 20% | Proconvulsant action (Mus musculus [6]): inactive | ED50 (Mus musculus [7]): 10 mg/kg | Ki [5]: 11 nM | Diazepam antagonism (Mus musculus [8]): inactive

O=C(NNc1ccc(O)cc1)C(=O)c1c[nH]c2ccccc12
Ki [5]: 3400 nM

CN1C(=O)CN=C(c2ccccc2)c2cc(Cl)ccc21 [DIAZEPAM]
ED50 (Mus musculus [7]): 0.4 mg/kg

O=C(NNc1ccc(F)cc1)C(=O)c1c[nH]c2ccccc12
Clonazepam [4]: 18% | Proconvulsant action (Mus musculus [6]): inactive | ED50 (Mus musculus [7]): 60 mg/kg | Ki [5]: 57 nM | Diazepam antagonism (Mus musculus [8]): inactive

O=C1CN=C(c2ccccc2Cl)c2cc([N+](=O)[O-])ccc2N1
Clonazepam [4]: 100%

O=C(NNc1ccc(Cl)cc1)C(=O)c1c[nH]c2ccccc12
Clonazepam [4]: 16% | Proconvulsant action (Mus musculus [6]): inactive | ED50 (Mus musculus [7]): 25 mg/kg | Ki [5]: 62 nM | Diazepam antagonism (Mus musculus [8]): inactive

Cn1cc(C(=O)C(=O)NNc2ccc([N+](=O)[O-])cc2)c2ccccc21
Ki [5]: 455 nM

CCOC(=O)c1ncn2c1CN(C)C(=O)c1cc(F)ccc1-2 [FLUMAZENIL]
Diazepam antagonism (Mus musculus [2]): 0.3 | Proconvulsant action (Mus musculus [6]): inactive

O=C(NNc1ccccc1)C(=O)c1c[nH]c2ccccc12
Clonazepam [4]: 20% | Ki [5]: 203 nM

Cn1cc(C(=O)C(=O)NNc2ccccc2)c2ccccc21
Ki [5]: 1200 nM

CN(NC(=O)C(=O)c1c[nH]c2ccc([N+](=O)[O-])cc12)c1ccccc1
Clonazepam [4]: 53% | Proconvulsant action (Mus musculus [6]): inactive | ED50 (Mus musculus [7]): 25 mg/kg | Ki [5]: 2400 nM | Diazepam antagonism (Mus musculus [8]): inactive

Cc1cccc(NNC(=O)C(=O)c2c[nH]c3ccccc23)c1
Clonazepam [4]: 20% | Ki [5]: 510 nM

Cc1ccc(NNC(=O)C(=O)c2c[nH]c3ccccc23)cc1
Clonazepam [4]: 9% | Ki [5]: 290 nM
